Columns and labels:
[1] = test system: PATU-8988T C1 (Pin1 WT) and C2 (Pin1 KO); assay: Cell viability, dose series in 2D monolayer, C1 vs C2; format: cell-based, human; details: juglone 4 days, KPT-6566 3 days
Pin1 = Pin1 (Homo sapiens, UniProt Q13526); assay: Cellular target engagement, live cell competition with BJP-DTB; format: cell-based; details: PATU-8988T cells, 5 h treatment
How it was run: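 PATU-8988T, PC3 or MDA-MB-468 cells (2.5 million per 10 cm plate) were dosed next day with test compound, either as a concentration series for 5 h or at 5 μM over time. Cells were PBS-washed, scraped and lysed (HEPES pH 7.4, NP-40, TCEP, protease inhibitors). Lysate (500 μg protein) took desthiobiotin-tagged probe at 4°C, then streptavidin agarose for 1 h at 4°C. Washed beads were boiled in LDS for immunoblotting.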

FKBP12^F36V-Pin1 = assay: dTAG degradation of FKBP12F36V-Pin1 by immunoblot; format: cell-based, human; details: for rescue of dTAG-13 degradation by pretreatment: 2 h pretreatment, then 5 h dTAG-13 500 nM
[2] = test system: phospho-CDK1 Tyr15, c-Myc, β-Catenin, NFkB p65; assay: Inhibitor effects on Pin1 downstream signaling; format: cell-based, human; details: C2 + FKBP12F36V-Pin1 cells, 5 h
How it was run: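 Cells seeded at 100,000 per 6-well well, treated next day with DMSO, test compound, dTAG-13 or Dox, then lysed in RIPA with protease/phosphatase inhibitors for western blotting. For fractionation, 2 million cells per 10 cm plate were treated 5.5 h, trypsinised and split by nuclear/cytoplasmic extraction kit. For Wnt3a arms, cells had 4 h compound, then Wnt3a (50 ng/mL) for 4 more hours.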

[3] = test system: PATU-8988T cells (parental, C1, C2 and transduced C2); assay: Cell viability, growth over time in 2D-adherent monolayer; format: cell-based, human
How it was run: (§1)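 Cells seeded at 100 per well in 96-well plates, one plate per time point, and dosed the day after plating with DMSO, test compound or dTAG-13 at 37°C, 5% CO2. Medium and compound were renewed every 48 h, with Dox 100 ng/mL added for inducible C2 cells. CellTiter-Glo luminescence was normalised to a Day 0 plate read before dosing. At least n = 3 biological replicates.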

[4] = test system: PATU-8988T FKBP12^F36V-KRAS^G12V; KRAS^−/− clone; assay: Viability with FKBP12F36V-KRASG12V degradation, 4 days; format: cell-based, human; details: 4-day treatment; dTAG-13 100 nM, BJP-06-005-3 5 μM
How it was run: as §1

[5] = C2 + FKBP12F36V-Pin1 cells, 5 h

Sequence of Pin1 (Q13526 whole entry): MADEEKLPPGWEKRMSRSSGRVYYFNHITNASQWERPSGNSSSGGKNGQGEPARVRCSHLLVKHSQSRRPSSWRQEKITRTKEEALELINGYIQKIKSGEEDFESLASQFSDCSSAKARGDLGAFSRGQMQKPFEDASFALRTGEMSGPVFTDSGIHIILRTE

With `CC(C)(C)c1ccc(S(=O)(=O)N=C2C=C(SCC(=O)O)C(=O)c3ccccc32)cc1` [KPT-6566] the “anti-proliferative effects, C1 versus C2” value [1] was “identical anti-proliferative effects in C1 and C2” and the “competition with BJP-DTB for cellular Pin1” value (Pin1) was “unable to validate that KPT-6566 engages cellular Pin1”.
For `NS(=O)(=O)OC[C@@H]1C[C@@H](n2ccc3c(N[C@H]4CCc5ccccc54)ncnc32)C[C@@H]1O` [MLN4924], the “rescue of dTAG-13 degradation by pretreatment” value (FKBP12^F36V-Pin1) was “degradation was rescued upon pretreatment”.
`CC(C)C[C@H](NC(=O)[C@H](CCc1ccccc1)NC(=O)CN1CCOCC1)C(=O)N[C@@H](Cc1ccccc1)C(=O)N[C@@H](CC(C)C)C(=O)[C@@]1(C)CO1` [carfilzomib] was tested, and the “rescue of dTAG-13 degradation by pretreatment” value (FKBP12^F36V-Pin1) was “degradation was rescued upon pretreatment”.
With `CC[C@H](C(=O)N1CCCC[C@H]1C(=O)O[C@H](CCc1ccc(OC)c(OC)c1)c1ccccc1OCC(=O)NCCCCCCOc1cccc2c1C(=O)N(C1CCC(=O)NC1=O)C2=O)c1cc(OC)c(OC)c(OC)c1` (stereo partly drawn) [dTAG-13] the time to degradation (FKBP12^F36V-Pin1; 500 nM dTAG-13) was 2 to 4 h, the “concentration at which hook effect apparent” value (FKBP12^F36V-Pin1; [5]) was 1 µM and the “concentration of maximal degradation” value (FKBP12^F36V-Pin1; [5]) was 100 to 500 nM. The “phospho-CDK1 Tyr15” value [2] was “also increased phospho-CDK1 Tyr15”, the cell proliferation ([3]; C2 + FKBP12F36V-Pin1, 2.5 μM) was “not at 2.5 μM” and the cell proliferation ([3]; C2 + FKBP12F36V-Pin1, 100 or 500 nM) was “diminished cell proliferation after 6–8 days”. For the same compound, the cell viability [4] was “modest viability effects”.
In the case of `O=C1C=CC(=O)c2c(O)cccc21` [juglone], the “anti-proliferative effects, C1 versus C2” value [1] is reported as “identical anti-proliferative effects in C1 and C2”.

Source: paper PMC7442691 (Nature chemical biology, 2020)
